Results reported in ChEMBL document CHEMBL4219021, “Discovery of a Small-Molecule Degrader of Bromodomain and Extra-Terminal (BET) Proteins with Picomolar Cellular Potencies and Capable of Achieving Tumor Regression” (J Med Chem, 2018).
The source made the active and inactive calls. No cut-off for these calls is given here.

Experiments:
[1] = target: T1, Protein cereblon/Bromodomain-containing protein 4/Cullin-4A (Homo sapiens) (UniProt O60885+Q96SW2+Q13619); assay: Induction of cereblon/cullin 4A-mediated BRD4 degradation in human RS4:11 cells at 1 nM after 3 hrs in presence of cereblon inhibitor lenalidomide by Western blot method; format: cell-based
[2] = target: T1, Protein cereblon/Bromodomain-containing protein 4/Cullin-4A (Homo sapiens); assay: Induction of cereblon/cullin 4A-mediated BRD4 degradation in human RS4:11 cells at 1 nM after 3 hrs in presence of proteosome inhibitor MG-132 by Western blot method; format: cell-based
[3] = target: Protein cereblon/Bromodomain-containing protein 2/Cullin-4A (Homo sapiens) (UniProt P25440+Q96SW2+Q13619); assay: Induction of cereblon/cullin 4A-mediated BRD2 degradation in human RS4:11 cells after 3 hrs by Western blot method; format: cell-based
Chain of Protein cereblon/Bromodomain-containing protein 2/Cullin-4A (Homo sapiens) (P25440 whole entry, looked up): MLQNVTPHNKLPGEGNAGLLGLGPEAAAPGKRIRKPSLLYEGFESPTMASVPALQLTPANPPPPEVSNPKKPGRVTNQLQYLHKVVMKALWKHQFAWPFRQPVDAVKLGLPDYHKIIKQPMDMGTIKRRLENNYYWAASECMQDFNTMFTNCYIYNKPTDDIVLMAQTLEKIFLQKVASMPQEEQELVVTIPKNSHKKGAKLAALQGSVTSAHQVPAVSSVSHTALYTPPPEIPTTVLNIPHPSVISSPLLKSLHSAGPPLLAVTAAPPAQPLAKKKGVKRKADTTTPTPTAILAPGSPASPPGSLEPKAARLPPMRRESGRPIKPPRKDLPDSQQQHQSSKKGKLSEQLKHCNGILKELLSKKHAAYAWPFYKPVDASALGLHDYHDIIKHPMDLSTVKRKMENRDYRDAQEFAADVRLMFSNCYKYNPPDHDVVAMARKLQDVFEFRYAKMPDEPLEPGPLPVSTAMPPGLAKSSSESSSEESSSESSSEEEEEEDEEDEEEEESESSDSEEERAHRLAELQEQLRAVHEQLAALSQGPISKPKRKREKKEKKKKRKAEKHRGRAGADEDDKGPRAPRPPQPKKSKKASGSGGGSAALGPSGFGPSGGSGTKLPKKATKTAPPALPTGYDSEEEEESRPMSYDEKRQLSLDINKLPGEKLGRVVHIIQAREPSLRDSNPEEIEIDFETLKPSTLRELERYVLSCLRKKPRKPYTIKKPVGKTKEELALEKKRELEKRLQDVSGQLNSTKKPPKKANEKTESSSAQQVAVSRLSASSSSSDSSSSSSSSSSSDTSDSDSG
Chain of Protein cereblon/Bromodomain-containing protein 2/Cullin-4A (Homo sapiens) (Q13619 whole entry, looked up): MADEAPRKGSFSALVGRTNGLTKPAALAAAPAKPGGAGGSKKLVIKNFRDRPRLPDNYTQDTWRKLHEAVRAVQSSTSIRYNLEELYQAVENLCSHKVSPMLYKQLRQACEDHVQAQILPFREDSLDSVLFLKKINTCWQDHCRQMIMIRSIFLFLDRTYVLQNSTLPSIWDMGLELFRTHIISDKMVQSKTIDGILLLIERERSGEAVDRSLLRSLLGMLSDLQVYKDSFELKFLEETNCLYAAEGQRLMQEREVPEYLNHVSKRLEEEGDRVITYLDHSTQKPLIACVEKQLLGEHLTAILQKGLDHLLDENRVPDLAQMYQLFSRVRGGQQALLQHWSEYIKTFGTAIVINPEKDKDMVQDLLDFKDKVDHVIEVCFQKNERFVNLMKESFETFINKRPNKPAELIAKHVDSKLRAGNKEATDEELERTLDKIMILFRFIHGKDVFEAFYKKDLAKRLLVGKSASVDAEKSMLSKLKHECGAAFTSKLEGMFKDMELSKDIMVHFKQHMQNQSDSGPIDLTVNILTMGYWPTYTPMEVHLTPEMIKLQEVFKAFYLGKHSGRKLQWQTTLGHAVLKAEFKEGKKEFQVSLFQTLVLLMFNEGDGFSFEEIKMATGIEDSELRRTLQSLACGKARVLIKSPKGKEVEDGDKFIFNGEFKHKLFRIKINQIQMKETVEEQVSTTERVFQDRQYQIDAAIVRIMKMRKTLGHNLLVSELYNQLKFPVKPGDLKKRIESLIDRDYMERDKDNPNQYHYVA
Chain of Protein cereblon/Bromodomain-containing protein 2/Cullin-4A (Homo sapiens) (Q96SW2 whole entry, looked up): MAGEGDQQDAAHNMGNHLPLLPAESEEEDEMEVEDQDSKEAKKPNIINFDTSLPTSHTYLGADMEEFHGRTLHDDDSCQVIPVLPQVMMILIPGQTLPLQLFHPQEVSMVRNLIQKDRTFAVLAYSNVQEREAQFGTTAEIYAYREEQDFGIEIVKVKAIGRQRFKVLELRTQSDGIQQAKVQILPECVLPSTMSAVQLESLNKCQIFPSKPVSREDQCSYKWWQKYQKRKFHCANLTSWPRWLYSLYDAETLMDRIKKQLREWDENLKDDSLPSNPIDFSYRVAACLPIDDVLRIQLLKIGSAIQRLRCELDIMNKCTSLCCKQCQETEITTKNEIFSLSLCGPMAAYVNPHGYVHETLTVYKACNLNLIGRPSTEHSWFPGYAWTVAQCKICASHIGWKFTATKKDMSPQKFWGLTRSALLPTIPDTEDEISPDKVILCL
How it was run: (§1)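 RS4;11 cells (2 × 10⁶/well) treated for 3 h at the indicated concentrations. Lysed in RIPA with protease inhibitors and immunoblotted for BRD2, BRD3 and BRD4 with specific antibodies.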

Mus musculus [4] = assay: Toxicity in SCID mouse xenografted with human RS4:11 cells assessed as body weight loss at 5 mg/kg, iv […] administered every other day three times per week for 3 weeks; format: organism-based; details: in vivo, 504 h
How it was run: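 SCID mice carried subcutaneous dorsal RS4;11 xenografts (5 × 10⁶ cells in 50% Matrigel). Once tumors reached ∼100 mm³, mice were randomized to treatment or vehicle. Dosing was 5 mg/kg iv every other day, three times weekly, for 3 weeks. Animals were checked daily for toxicity and weighed 2–3 times weekly during treatment, then at least weekly afterward.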

[5] = target: T2, Protein cereblon/Bromodomain-containing protein 3/Cullin-4A (Homo sapiens) (UniProt Q15059+Q96SW2+Q13619); assay: Induction of cereblon/cullin 4A-mediated BRD3 degradation in human RS4:11 cells at 1 nM after 3 hrs in presence of BET inhibitor 4-((3-Cyclopropyl-1-ethyl-1H-pyrazol-5-yl)amino)-7-(3,5-dimethylisoxazol-4-yl)-6-methoxy-N-methyl-9H-pyrimido[4,5-b]-indole-2-carboxamide by Western blot method; format: cell-based
T2 sequence (Q13619 whole entry, looked up): as the sequence (Q13619 whole entry, looked up) above
T2 sequence (Q15059 whole entry, looked up): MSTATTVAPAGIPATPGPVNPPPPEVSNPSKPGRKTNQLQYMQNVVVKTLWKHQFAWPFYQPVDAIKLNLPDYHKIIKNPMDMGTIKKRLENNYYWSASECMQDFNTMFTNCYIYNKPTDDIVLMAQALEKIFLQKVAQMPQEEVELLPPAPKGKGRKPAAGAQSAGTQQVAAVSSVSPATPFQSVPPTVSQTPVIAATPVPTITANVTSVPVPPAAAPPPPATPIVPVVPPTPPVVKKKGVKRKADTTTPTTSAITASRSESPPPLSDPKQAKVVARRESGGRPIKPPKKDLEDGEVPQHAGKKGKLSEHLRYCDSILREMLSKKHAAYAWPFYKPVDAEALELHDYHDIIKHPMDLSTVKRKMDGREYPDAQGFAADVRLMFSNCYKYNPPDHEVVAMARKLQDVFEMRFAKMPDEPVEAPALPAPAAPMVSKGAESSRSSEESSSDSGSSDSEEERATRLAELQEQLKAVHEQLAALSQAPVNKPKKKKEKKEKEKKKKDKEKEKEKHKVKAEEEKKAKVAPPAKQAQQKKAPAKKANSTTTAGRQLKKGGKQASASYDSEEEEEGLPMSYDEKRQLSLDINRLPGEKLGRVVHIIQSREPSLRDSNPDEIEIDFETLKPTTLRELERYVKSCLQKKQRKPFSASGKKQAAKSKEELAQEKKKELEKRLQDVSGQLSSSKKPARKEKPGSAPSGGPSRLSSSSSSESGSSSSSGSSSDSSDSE
T2 sequence (Q96SW2 whole entry, looked up): as the sequence (Q96SW2 whole entry, looked up) above

Mus musculus [6] = assay: In vivo induction of cereblon/cullin 4A-mediated BET degradation in tumor of SCID mouse xenografted with human RS4:11 cells assessed as downregulation of c-Myc level at 5 mg/kg, iv administered as single dose measured up to 6 hrs by Western blot method; format: functional, organism-based
How it was run: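 SCID mice bearing subcutaneous RS4;11 tumors received a single 5 mg/kg iv dose. Sacrificed at 1, 3, 6 and 24 h, with vehicle controls at 6 h, two mice per time point. Tumors ground in liquid nitrogen and lysed in CHAPS buffer, then immunoblotted for BRD2/3/4, c-Myc, PARP/cleaved PARP and caspase-3/cleaved caspase-3. Actin served as loading control.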

[7] = target: T2, Protein cereblon/Bromodomain-containing protein 3/Cullin-4A (Homo sapiens); assay: Induction of cereblon/cullin 4A-mediated BRD3 degradation in human RS4:11 cells after 3 hrs by Western blot method; format: cell-based; how it was run: as §1
[8] = target: T1, Protein cereblon/Bromodomain-containing protein 4/Cullin-4A (Homo sapiens); assay: Induction of cereblon/cullin 4A-mediated BRD4 degradation in human RS4:11 cells at 1 nM after 3 hrs in presence of BET inhibitor 4-((3-Cyclopropyl-1-ethyl-1H-pyrazol-5-yl)amino)-7-(3,5-dimethylisoxazol-4-yl)-6-methoxy-N-methyl-9H-pyrimido[4,5-b]-indole-2-carboxamide by Western blot method; format: cell-based
[9] = target: T2, Protein cereblon/Bromodomain-containing protein 3/Cullin-4A (Homo sapiens); assay: Induction of cereblon/cullin 4A-mediated BRD3 degradation in human RS4:11 cells at 0.1 nM after 24 hrs by Western blot method; format: cell-based
How it was run: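 Western blot of RS4;11 cells (2 × 10⁶ cells/well) in RPMI 1640 with 10% FBS, 37 °C, 5% CO₂, used within three months of thawing. Compound exposure was 3 h or 24 h at the indicated concentrations. Cells were lysed in RIPA with protease inhibitors, and BRD2, BRD3 and BRD4 were detected with specific antibodies, with GAPDH as loading control.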

Homo sapiens = organism: Homo sapiens; assay: Induction of cereblon/cullin 4A-mediated BET degradation in human RS4:11 cells assessed as downregulation of c-myc protein level at 0.1 nM after 24 hrs by Western blot method; format: cell-based
How it was run: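 RS4;11 cells (2 × 10⁶/well) treated for 24 h at the indicated concentrations. Lysed in RIPA with protease inhibitors and immunoblotted for BRD2, BRD3, BRD4, c-Myc and PARP, with GAPDH as loading control.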

**Q.** What does the source list for `CCn1nc(C2CC2)cc1Nc1nc(C(=O)NCCCCCc2cccc3c2CN(C2CCC(=O)NC2=O)C3=O)nc2[nH]c3cc(-c4c(C)noc4C)c(OC)cc3c12` (stereo not given)?
**A.** Activity [1]: inactive; Activity [2]: inactive; Activity [3]: Dose-dependent effect; Activity (Mus musculus [4]): Non-Toxic; Activity [5]: inactive; Activity (Mus musculus [6]): Active; Activity [7]: Dose-dependent effect; Activity [8]: inactive; Activity [9]: Active; Activity (Homo sapiens): Active
